The nature of series [1]: folding enthalpy; higher = less favourable; fluorescence melt of hairpins on a sequencing array, two-state fit. Conditions: sodium 0.088 M. The procedure, abridged:
(§1)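 In 50 mM Na-HEPES pH 8.0 containing 25 mM NaCl, hairpins from the library on a sequenced MiSeq flow cell were imaged for Cy3 fluorescence at 2.5 °C steps up to 60 °C, with Cy3 and quencher oligos annealed. After normalisation to pre-quench Cy3 and to control constructs, two-state fits with bootstrapping gave melting temperature and folding enthalpy. Four replicates were combined by inverse-variance weighting, and fitted temperatures were shifted up by 9.35 °C to match UV melts.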

Series [2] is described as follows: melting temperature; fluorescence melt of hairpins on a sequencing array, two-state fit, raised by 9.35 °C to match UV melts. The note with it: sodium 0.088 M. The method in brief: as §1

Regarding GTGCAGGGAAACCTGCGC (.(((((....))))).), the folding enthalpy in series [1] was -26.2 kcal/mol. The Tm in series [2] is 58.9 °C.

On to GTGCATCGAAAGATCAC (((.(((....)))))), for which, in series [1], the folding enthalpy was -24.2 kcal/mol. Also, the Tm in series [2] came to 46.8 °C.

Take GTGCATGAAAATGCAC ((((((....)))))): the folding enthalpy in series [1] was -31.6 kcal/mol. In addition, in series [2], the Tm was determined as 67 °C.

As to GTGCATTCGAAAGAACAC (((..(((....)))))), the folding enthalpy in series [1] was -7.63 kcal/mol. For the same sequence, the Tm in series [2] is 23.8 °C.

Turning to GTGCCAGAAATGGCAC ((((((....)))))), the folding enthalpy in series [1] is -36.7 kcal/mol. The Tm in series [2] came out at 67.8 °C.

For the sequence GTGCCAGGAAACTAGCAC ((((.((....)).)))), the folding enthalpy in series [1] was -28.2 kcal/mol. For the same sequence, the Tm in series [2] came to 43.2 °C.

Regarding GTGCCCGAAAGGGATCAC ((((((....)))..))), in series [1], the folding enthalpy was -13.2 kcal/mol. Further, the Tm in series [2] is 40.3 °C.

In the case of GTGCCCGAAAGGGCTCAC ((((((....)))..))), the folding enthalpy in series [1] was -7.4 kcal/mol. The Tm in series [2] is 45.5 °C.

Regarding GTGCCCGAAAGGGGGCAC ((((((....)))..))), the folding enthalpy in series [1] was -22.2 kcal/mol. Further, the Tm in series [2] stood at 69.1 °C.

On to GTGCCCGAAAGGGTCAC ((((((....))).))), for which the folding enthalpy in series [1] was -18.1 kcal/mol. Besides, in series [2], the Tm was 55 °C.

Take GTGCCCGAAAGGGTGCAC ((((((....)))..))): the folding enthalpy in series [1] was -14.6 kcal/mol. In series [2], the Tm amounted to 55.3 °C.

GTGCCCGGAAACGGGTAC ((.((((....)))).)): the folding enthalpy in series [1] is -30 kcal/mol. For the same sequence, the Tm in series [2] amounted to 62.9 °C.

As for GTGCCCGGAAACGGGTGC (..((((....))))..), in series [1], the folding enthalpy is -21.9 kcal/mol. Also, the Tm in series [2] came to 53.9 °C.

With GTGCCCTCGAAAGAGCAC (((..(((....)))))), the folding enthalpy in series [1] was -18.8 kcal/mol. Moreover, the Tm in series [2] came to 43 °C.

For GTGCCGACGAAAGTCCAC (((..(((....)))))), in series [1], the folding enthalpy is -8.42 kcal/mol. Also, the Tm in series [2] came to 53.8 °C.

GTGCCGCGAAAGCGTCAC (((.(((....))).))): the folding enthalpy in series [1] was -29.1 kcal/mol. Further, in series [2], the Tm is 61.7 °C.

On to GTGCCTGCGAAAGCACAC (((..(((....)))))), for which, in series [1], the folding enthalpy was -7.25 kcal/mol. Moreover, the Tm in series [2] is 55 °C.

With GTGCCTGGAAACAGACAC (((.(((....))).))), the folding enthalpy in series [1] is -28.6 kcal/mol. Also, the Tm in series [2] turned out to be 46.9 °C.

As to GTGCCTGGAAACAGGTGC (..((((....))))..), the folding enthalpy in series [1] is -23.2 kcal/mol. In addition, the Tm in series [2] is 48.9 °C.

Consider GTGCGAGGAAACCCACAC (((.(.(....).).))), for which, in series [1], the folding enthalpy is -10.4 kcal/mol. Further, the Tm in series [2] is 24.6 °C.

Regarding GTGCGAGGAAACTTGCAC ((((.((....)).)))), in series [1], the folding enthalpy is -54 kcal/mol. The Tm in series [2] stood at 53.7 °C.

For the sequence GTGCGCACGAAAGTGCAC (((..(((....)))))), the folding enthalpy in series [1] was -11.4 kcal/mol. For the same sequence, the Tm in series [2] was determined as 64 °C.

Regarding GTGCGCCGAAAGGCACAC (((.(((....))).))), the folding enthalpy in series [1] is -29 kcal/mol. Also, the Tm in series [2] stood at 63.7 °C.

For GTGCGCGAAAGCGATCAC ((((((....)))..))), the folding enthalpy in series [1] is -13.4 kcal/mol. Besides, in series [2], the Tm turned out to be 41 °C.

As for GTGCGCGAAAGCGCCCAC ((((((....)))..))), in series [1], the folding enthalpy is -6.88 kcal/mol. The Tm in series [2] came out at 43.3 °C.

For the sequence GTGCGCGAAAGCGTCAC ((((((....))).))), the folding enthalpy in series [1] was -21 kcal/mol. Besides, the Tm in series [2] is 58.6 °C.

Regarding GTGCGCGAAAGCGTCCAC ((((((....)))..))), the folding enthalpy in series [1] was -9.9 kcal/mol. Besides, the Tm in series [2] was 36.4 °C.

Consider GTGCGCGGAAACGCGTGC (..((((....))))..), for which, in series [1], the folding enthalpy is -16.7 kcal/mol. In addition, the Tm in series [2] was 57 °C.

In the case of GTGCGGGGAAACCTGCAC ((((.((....)).)))), the folding enthalpy in series [1] was -29.3 kcal/mol. For the same sequence, the Tm in series [2] was determined as 58.7 °C.

Take GTGCGGGGAAACTCGCGC (.(((.(....).))).): the folding enthalpy in series [1] was -24 kcal/mol. Also, the Tm in series [2] is 53.5 °C.

The values are drawn from the array DNA melting data of Ke et al. (doi:10.1101/2024.01.08.574731).
